Laboratory results taken from ChEMBL document CHEMBL4513216, “Probing the Open Global Health Chemical Diversity Library for Multistage-Active Starting Points for Next-Generation Antimalarials” (ACS Infect Dis, 2020).

Test: Toxicity liver stage against HepG2, at 10uM
Type: cell-based
Design: test concentration 10 uM, cell line HepG2-A16-CD81EGFP
Details: human, HepG2-A16-CD81EGFP cells; read-out: INHIBITION
How it was run: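 Uninfected HepG2-A16-CD81EGFP cells, 3 × 10^3 per well, 1536-well, plated on prespotted compound at 10 μM final, parasite-free screening media added to match infected plates; puromycin 10 μM positive, DMSO 0.5% negative; run in parallel with 48 h PbLuc assay at 37 °C, 5% CO2; viability by CellTiter-Glo luminescence, normalized to controls.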

Compound	cytotoxicity at 10 µM
Cc1ncc(CN(C)Cc2nc3cc(Cl)ccc3n2C)s1	-42.9%
CCCc1nc2c(c(C)c(C)n2Cc2cccnc2)c(N)c1CC	15%
Cc1ccnc(SCC(=O)Nc2csc3nc(=O)c(C)nn23)n1	12.2%
CCC(C)NC(=O)c1snnc1-c1ccc(OC)cc1 (stereo not drawn)	6.93%
Cn1ccc2c(NC(=O)Cn3ncc4c(c3=O)CCCC4)cccc21	2.33%
CC(C)C1SCC(=O)Nc2c1c(O)nn2C1CCCCC1 (stereo not drawn)	2.42%
O=C1CSC(c2ccc(F)c(Cl)c2)c2c(n(C3CCOCC3)[nH]c2=O)N1 (stereo not drawn)	3.4%
O=C(C1=COCCO1)N1CC(Oc2nc3c(Cl)cccc3s2)C1	38.2%
O=C(NCc1ccccc1)N1CCC(Oc2ncccc2Br)CC1	18.3%
Cc1csc(C(=O)N2CC(S(=O)(=O)C3CCCCC3)C2)c1	-2.83%
O=C(c1cnccn1)N1C[C@@H](c2ccccc2)[C@@]2(CCNC2=O)C1	-1.59%
COc1cc(N2CC[C@@H]3O[C@@H](c4ccncn4)C[C@H]3C2)ncn1	12.6%
O=C(NC1CC1)c1cc2c(nc1O)CC(c1cccs1)CC2=O (stereo not drawn)	86.1%
CSC1=Nc2c(cnn2-c2ccccc2)C2=NCCCN12	8.85%
Cn1nc(C(=O)NCc2cccnc2)c2c1CCS(=O)(=O)C2	6.09%
Cc1nnc(SCC(=O)NCc2ccc3c(c2)CCC(=O)N3)s1	-5.03%
CCn1nc(C)c(CNC(=O)c2nnc3ccc(Cl)cc3n2)c1C	8.1%
CCC(=O)N1CCCC(c2nc(N(C)C)ncc2-c2ccc(F)cc2)C1 (stereo not drawn)	28.1%
CSc1ccc(CN2C[C@@H]3CC[C@@](O)(c4ccc(C)cn4)[C@@H]3C2)cc1	-15.7%
CC(C)N(CC(=O)Nc1ccc(Br)cc1Cl)Cc1cccnc1	17.2%
Cc1c(Cl)cccc1NC(=O)CN(Cc1cccnc1)C(C)C	4.77%
CC(C)(C)NC(=O)CN1CCCNCC1	-145%

Compound	cytotoxicity at 10 µM
Cn1ccc(N2CCCC(NC(=O)c3ccsc3)C2=O)n1 (stereo not drawn)	-3%
CN(CCN1CCN(c2ccccc2)CC1)C(=O)Nc1ccncc1	11.5%
Cc1cnn(C2CN(CC(O)COc3ccc(C#N)cc3)C2)c1 (stereo not drawn)	1.81%
Cc1c(CS(C)(=O)=O)cccc1NCCCC1CCCC1	17.5%
Cc1nc(CN2CCc3c(nc(C4CC4)n3C)C2)nc2ccccc12	7.36%
N#Cc1ccc(NCC(=O)Nc2ncn(Cc3cccnc3)n2)cc1	7.65%
CN(CC(=O)Nc1nc2c(s1)CCCCCC2)C(=O)c1ccco1	37.9%
Cc1c(CN2CCCC(C(=O)Nc3ccccc3)C2)cc(C#N)n1C (stereo not drawn)	6.75%
Cc1nn(C)c(NC(=O)C2SCCc3ccccc32)c1C (stereo not drawn)	45.8%
CCC(CNC(=O)c1c(C)nn(C)c1OC)Oc1ccccc1 (stereo not drawn)	-4.89%
Cc1nc(CN2CCN(C(=O)CCc3cccc(Cl)c3)CC2)no1	2.93%
CN(C)CCCNC(=O)c1cnc(Cc2ccc(F)cc2)s1	3.47%
CN1CCN(c2cc(CNCc3cccc4c3OCO4)ccn2)CC1	-5.31%
Cc1nc(C)n(CC2CCCN2CC(=O)N(C)Cc2ccc(C)o2)n1 (stereo not drawn)	8.52%
Cc1noc(C)c1CN1CCC(c2nc3cc(Cl)ccc3o2)CC1	-4.22%
CN(Cc1cccc(F)c1)C(=O)CN1CCCC(Cn2cncn2)C1 (stereo not drawn)	4.64%
CN(Cc1ccccc1)C(=O)CSc1ccc2c(c1)OCCO2	-9.48%
N#Cc1nccnc1N1CCC(OCCCc2ccccc2)C1 (stereo not drawn)	4.31%
CNC(=O)CNC(=O)Nc1cc(-c2ccccc2)ns1	22%
CC(C)(C)CC(=O)NC(C)(C(N)=O)c1cccc(Cl)c1 (stereo not drawn)	11.5%
NC(=O)c1cccc(CCNCc2cnc(-c3cccs3)s2)c1	2.49%
Cc1ccc2cc(C(=O)NCCN3CCS(=O)(=O)CC3)c(C)nc2c1	10.5%

Compound	cytotoxicity at 10 µM
CCS(=O)(=O)c1ccc(CNc2c(Cl)cccc2C#N)cc1	-50.6%
Cc1cc(CN2CC[C@H]3C[C@H](c4nc(C5CC5)cs4)O[C@@H]3C2)no1	-97.6%
COc1cc(N2CC[C@H](O)[C@@H]2Cc2ccccc2)ncn1	-75%
CC(C)Nc1ncnc2c1CCN(C(=O)N1CCOCC1)CC2	-74%
Nc1cc(N2CCCC(CO)(Cc3ccccc3F)C2)nc(N)n1 (stereo not drawn)	12.8%
COc1ccc(C)cc1-n1c(COC(C)C)n[nH]c1=O	6.42%
Cn1cnc2cc(C(=O)N3CCN(CCO)[C@@H]4CS(=O)(=O)C[C@@H]43)ccc21	2.74%
Cc1ccccc1N1CCCN(C(=O)CCCn2ccnc2C)CC1	-3.3%
CS(=O)(=O)N1C[C@H]2CNC[C@@]2(C(=O)NCCCc2ccccc2)C1	0.334%
CCOCCC(=O)Nc1cc(C(N)=O)ccc1N1CCCC(C)C1 (stereo not drawn)	-43%
O=C(CCn1cncn1)N1CCCC(CO)(CCCc2ccccc2)C1 (stereo not drawn)	4.25%
O=c1cc(N2CCCC2)cnn1CC(F)F	6.93%
CC(C)c1cc(N2CCC(C(C)N3CCCC3)CC2)n2nccc2n1 (stereo not drawn)	-1.86%
Fc1ccccc1Cc1noc(CN2CCC(N3CCSCC3)CC2)n1	-6.47%
CN1CCCC1CCn1ccnc1-c1ccc2ccccc2n1 (stereo not drawn)	0.0773%
Cc1n[nH]c(C)c1CCNC(=O)C1CCCN(CC(N)=O)C1 (stereo not drawn)	-0.653%
Cc1cc(N(C)CCCn2cccn2)nc(N)n1	0.423%
CCCc1cnc(C)nc1N1CCC(Cc2ccc(CO)cc2)C1 (stereo not drawn)	-2.36%
Cc1nc2cc(OCc3nc(C(=O)NC(C)(CO)CO)co3)ccc2s1	47.6%
Cc1nc2c(c(N3CCCC(OCc4ccccn4)C3)n1)CCNCC2 (stereo not drawn)	0.383%
O=C1CCCN1CCCC(=O)N1CCCCC1c1ccc(F)cc1 (stereo not drawn)	-43.2%
Cc1cccc(C(C)C)c1NC(=O)CN(C)C(C)c1nccs1 (stereo not drawn)	-129%

Compound	cytotoxicity at 10 µM
Cn1ncc(N2CCC(CNC3CC(C)(C)CC(C)(C)C3)C2)cc1=O (stereo not drawn)	-10.4%
Fc1ccccc1CN1CCCC2(CCN(c3ncccn3)C2)C1 (stereo not drawn)	-104%
CC(C)C1CN(C(=O)c2cc(=O)[nH]c(=O)[nH]2)CCCN1CC1CC1 (stereo not drawn)	-2.42%
CCCn1ncc(CN2CCCC(C(=O)c3ccc(Cl)cc3C)C2)c1C (stereo not drawn)	-6.35%
CSc1ncc(CNCC2(N3CCCCC3)Cc3ccccc3C2)cn1	5.07%
COCCCN1C(=O)CC[C@H]2CN(Cc3cc4ccccc4o3)CC[C@H]21	23.8%
Cc1cc(C(F)(F)F)nc(N2CCN(Cc3nccn3C)CC2)n1	-4.28%
CNc1cc(C)nc(N2Cc3cnn(Cc4ccc(F)cc4)c3C2)n1	4.03%
O=C(Cc1cccs1)N1CCCC(CNS(=O)(=O)Cc2ccccc2)C1 (stereo not drawn)	5.78%
CCN1CCN(C(=O)c2ccc3c(c2)NC(=O)CN3)[C@H]2CS(=O)(=O)C[C@H]21	-52.9%
Cc1nonc1CN(C)c1nc(-c2ccco2)nc2c1CCN(C)CC2	-0.274%
CN(CC1CCN(c2ccccc2)C1)c1ccc(Cn2ccnc2)cn1 (stereo not drawn)	-142%
Cc1nc(N)cc(N2CCCC(COc3cccc(F)c3)C2)n1 (stereo not drawn)	-1.53%
COCCN(Cc1ccccc1C)c1nc(C)nc2oc(C)nc12	-51.8%
CC(=O)c1cnc(NCC2OCCc3ccccc32)nc1C (stereo not drawn)	-48.9%
CCn1nc(C)c(CCNC(=O)c2cccc(-n3cccn3)c2)c1C	-12.9%
Cc1nc(NCc2noc(C3CCCO3)n2)c2ccsc2n1 (stereo not drawn)	49.9%
COCCCC1(CO)CCCN(Cc2nccs2)C1 (stereo not drawn)	2.43%
COc1ccc(Oc2ncccc2F)cc1CN1CCCC1	2.09%
Cn1ccc(C(=O)N2CCCC(Cc3cccc4ncccc34)C2)n1 (stereo not drawn)	22.1%
CCc1nc(C2CCCN2Cc2noc(Cc3ccccc3)n2)no1 (stereo not drawn)	1.29%
Cc1nc(C)n(CC2CCCN(c3ncnc4sccc34)C2)n1 (stereo not drawn)	36.2%

Compound	cytotoxicity at 10 µM
c1cc(OCc2ccc3c(c2)OCO3)ccc1CNC1CC1	4.7%
c1cc2nccc(CC3CCCN(Cc4c[nH]cn4)CC3)c2cn1 (stereo not drawn)	-5.11%
Cc1ccc(N2CC[C@H]3CN(C(=O)c4ccn(C)n4)C[C@H]3C2)nn1	-102%
O=C1CC(c2ccncc2)C2(CCN(C(=O)c3cccs3)CC2)N1 (stereo not drawn)	-71.1%
Cc1cnc(N2C[C@@H]3[C@@H](C2)OCC(=O)N3CCN(C)C)nc1	-4.35%
COc1cc(N2C[C@H]3CCC[C@@H](CN4CCOCC4)[C@H]3C2)ncn1	-71.5%
O=C(NCc1cccnc1)[C@@H]1CC[C@@H]2[C@@H](CCN2c2ncc(F)cn2)O1	-44.6%
c1ccc(-c2cc(CNCCCC3CCOC3)c3nnnn3c2)cc1 (stereo not drawn)	-22.3%
NCc1ccc(OC(F)F)cc1OC(F)F	-43%
Cc1n[nH]c2ncc(CNC3CCCN(c4ncccn4)C3)cc12 (stereo not drawn)	23.6%
Cc1cncc(C(=O)N2CCO[C@H]3[C@H](Oc4ccccn4)CC[C@@H]32)c1	-115%
Cn1cc(CN2CCOC3(CCCN(c4cccc(F)c4)C3)C2)cn1 (stereo not drawn)	-77.1%
CC(C)NC(=O)N1Cc2nccn2CC(CN2CCCC2)C1 (stereo not drawn)	-75.8%
O=C(NCc1cccnc1)[C@@H]1C[C@H]2[C@H](CCN2c2ncccn2)O1	-66.6%
O=C(NCc1cccnc1)[C@H]1CC[C@@H]2[C@@H](CCN2c2ncccn2)O1	-82.2%
O=C(c1ccoc1)N1CCC2(CC1)COC(COc1ccccn1)C2 (stereo not drawn)	-123%
Cn1nccc1-c1nc2c(cc1C(=O)O)CCN(C(=O)C1CC1)CC2	-143%
CCNCCc1nc2cc(F)ccc2[nH]1	5.18%
COC1[C@@H]2CC[C@H]1CN(c1nc(C)nc3sccc13)C2 (stereo partly drawn)	34%
CS(=O)(=O)c1ccc(CN2C[C@@H]3CC[C@H]2CN(c2ncccn2)C3)cc1	0.345%
